Test results as given in ChEMBL document CHEMBL2163188, “Discovery of piragliatin--first glucokinase activator studied in type 2 diabetic patients” (J Med Chem, 2012).

Target: T1, Hexokinase-4 (Homo sapiens) (UniProt P35557)
T1 sequence (whole entry): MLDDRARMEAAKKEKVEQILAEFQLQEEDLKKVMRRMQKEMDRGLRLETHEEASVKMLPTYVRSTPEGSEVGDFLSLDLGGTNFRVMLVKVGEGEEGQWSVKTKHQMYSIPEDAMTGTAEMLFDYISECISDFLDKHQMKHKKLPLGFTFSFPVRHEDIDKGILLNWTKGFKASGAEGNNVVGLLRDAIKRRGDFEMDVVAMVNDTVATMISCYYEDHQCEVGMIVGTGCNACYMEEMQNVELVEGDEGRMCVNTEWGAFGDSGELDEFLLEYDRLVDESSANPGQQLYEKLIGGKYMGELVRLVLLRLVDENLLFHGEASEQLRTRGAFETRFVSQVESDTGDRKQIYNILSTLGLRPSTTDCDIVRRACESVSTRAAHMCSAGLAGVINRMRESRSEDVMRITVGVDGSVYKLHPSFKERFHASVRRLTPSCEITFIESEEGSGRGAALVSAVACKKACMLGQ
Assay: Activation of human recombinant glucokinase assessed as concentration required for 1.5 fold increase in enzymatic activity
How it was run: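 Human recombinant GK; activator at fixed concentrations from ∼0.010 to 30 μM, each in duplicate, with glucose held at 5 mM. SC1.5 is the activator concentration giving a 1.5-fold rise in enzymatic activity over untreated GK. Assay CV was about 15%.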

SMILES: CS(=O)(=O)c1ccc(C(CC2CCCC2)C(=O)Nc2ccccn2)cc1Cl (racemic)
- Activity: 0.083 µM
